# Laboratory results taken from ChEMBL document CHEMBL4765405, “Design, synthesis and biological activities of novel pleuromutilin derivatives with a substituted triazole moiety as potent antibacterial agents” (Eur J Med Chem, 2020).
# Activity calls are given as the source filed them. No cut-off for these calls is given here.
# Tests used:
# [1] = Inhibition of CYP450 (unknown origin); assay type: ADME, Homo sapiens
# Staphylococcus aureus [2] = assay: Antibacterial activity against methicillin-resistant Staphylococcus aureus ATCC 43300 after 24 hrs by CLSI based broth micro dilution method; assay type: functional
# Outline: (§1)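 Broth microdilution run per CLSI. MRSA ATCC 43300 served as the QC strain, with the CLSI QC range as reference. S. aureus AD3 and 144 are clinical isolates from Guangdong Province. Pleuromutilin and tiamulin were run as reference drugs.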
# Staphylococcus aureus [3] = assay: Antibacterial activity against Staphylococcus aureus ATCC 29213 after 24 hrs by CLSI based broth micro dilution method; assay type: functional; outline: as §1
# Staphylococcus aureus [4] = assay: Antibacterial activity against Staphylococcus aureus AD3 after 24 hrs by CLSI based broth micro dilution method; assay type: functional
# Outline: (§2)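 CLSI broth microdilution MIC against S. aureus ATCC 43300 (MRSA), ATCC 29213, clinical isolates AD3 and 144 (Guangdong Province), and E. coli ATCC 25922; ATCC 43300 served as QC strain, with the CLSI quality control range as reference.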
# Staphylococcus aureus [5] = assay: Antibacterial activity against Staphylococcus aureus 144 after 24 hrs by CLSI based broth micro dilution method; assay type: functional; outline: as §1
# Escherichia coli [6] = assay: Antibacterial activity against Escherichia coli ATCC 25922 after 24 hrs by CLSI based broth micro dilution method; assay type: functional; outline: as §2
# Staphylococcus aureus [7] = assay: Bactericidal activity against methicillin-resistant Staphylococcus aureus ATCC 43300 preincubated 16 to 20 hrs followed by subculturing and measured after over night; assay type: functional
# Outline: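 MBC determined by the CLSI broth microdilution method against MRSA ATCC 43300, with ATCC 43300 also serving as the QC strain. Pleuromutilin and tiamulin were reference drugs.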
# Staphylococcus aureus [8] = assay: Bactericidal activity against Staphylococcus aureus ATCC 29213 preincubated 16 to 20 hrs followed by subculturing and measured after over night; assay type: functional
# Outline: (§3)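 MBC by CLSI broth microdilution on the same strain panel: S. aureus ATCC 43300, ATCC 29213, clinical isolates AD3 and 144, E. coli ATCC 25922; ATCC 43300 served as QC strain.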
# Staphylococcus aureus [9] = assay: Bactericidal activity against Staphylococcus aureus AD3 preincubated 16 to 20 hrs followed by subculturing and measured after over night; assay type: functional; outline: as §3
# Staphylococcus aureus [10] = assay: Bactericidal activity against Staphylococcus aureus 144 preincubated 16 to 20 hrs followed by subculturing and measured after over night; assay type: functional; outline: as §3
# Escherichia coli [11] = assay: Bactericidal activity against Escherichia coli ATCC 25922 preincubated 16 to 20 hrs followed by subculturing and measured after over night; assay type: functional; outline: as §3
# [12] = Ratio of MBC for bactericidal activity against methicillin-resistant Staphylococcus aureus ATCC 43300 to MIC for antibacterial activity against methicillin-resistant Staphylococcus aureus ATCC 4330; assay type: functional
# Staphylococcus aureus [13] = assay: Bactericidal activity against methicillin-resistant Staphylococcus aureus ATCC 43300 assessed as reduction in bacterial growth at MIC concentration preincubated up to 24 hrs followed by subculturing and measured after 20 hrs by time-kill assay; assay type: functional, organism-based; conditions: time hrs <=44
# Staphylococcus aureus [14] = assay: Bactericidal activity against methicillin-resistant Staphylococcus aureus ATCC 43300 assessed as reduction in bacterial growth at > 4 time of MIC concentration preincubated up to 24 hrs followed by subculturing and measured after 20 hrs by time-kill assay; assay type: functional; parameters: scale not given: the % may be the effect or the level left; conditions: time hrs <=44
# Staphylococcus aureus [15] = assay: Antibacterial activity against methicillin-resistant Staphylococcus aureus ATCC 43300 assessed as post antibacterial effect at 2 time of MIC concentration preincubated for 2 hrs followed by compound washout further incubated with fresh medium and measured for 6 hrs; assay type: functional
# Staphylococcus aureus [16] = assay: Antibacterial activity against methicillin-resistant Staphylococcus aureus ATCC 43300 assessed as post antibacterial effect at 4 time of MIC concentration preincubated for 2 hrs followed by compound washout further incubated with fresh medium and measured for 6 hrs; assay type: functional
# Staphylococcus aureus [17] = assay: Bactericidal activity against methicillin-resistant Staphylococcus aureus ATCC 43300 assessed as reduction in bacterial growth at > 8 time of MIC concentration preincubated up to 24 hrs followed by subculturing and measured after 20 hrs by time-kill assay; assay type: functional, organism-based; conditions: time hrs <=44
# Staphylococcus aureus [18] = assay: Antibacterial activity against methicillin-resistant Staphylococcus aureus ATCC 43300 infected in ICR/Swiss mouse model of neutropenic thigh infection assessed as reduction in bacterial load at 20 mg/kg, iv and measured after 24 hrs; assay type: functional
# Outline: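 Mice made neutropenic by intraperitoneal cyclophosphamide; the negative control group received 0.9% saline intraperitoneally. Thigh muscle was inoculated with about 10^7 CFU/mL MRSA. Dose 20 mg/kg, with tiamulin as comparator and an untreated control. Read-out was thigh bacterial load (log10 CFU/g), n = 6/group.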
# Staphylococcus aureus [19] = assay: Antibacterial activity against methicillin-resistant Staphylococcus aureus ATCC 43300 infected in ICR/Swiss mouse systemic infection model assessed as survival rate at 30 mg/kg, ip after 7 days relative to control; assay type: functional; conditions: ATCC 43300, ip, 168 h, time 7 day
# Outline: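 MRSA systemic infection model in mice. Dose 30 mg/kg with tiamulin as comparator and an untreated infected control. Survival was recorded after 7 days of administration.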
# RAW264.7 = assay: Cytotoxicity against mouse RAW264.7 cells assessed as reduction in cell viability at 8 ug/ml after 16 hrs by MTT assay; assay type: cell-based; conditions: raw264.7, 16 h, dose 8 µg/ml
# Outline: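 RAW 264.7 macrophage viability read by MTT assay after exposure at 8 μg/mL.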
# Cytochrome P450 3A4 = Cytochrome P450 3A4 (Homo sapiens, UniProt P08684); assay: Inhibition of CYP3A4 in human liver microsomes using testosterone as substrate preincubated for 5 mins followed by NADPH addition and measured after 5 mins by LC-MS/MS analysis; assay type: ADME
# Chain of Cytochrome P450 3A4 (P08684 whole entry): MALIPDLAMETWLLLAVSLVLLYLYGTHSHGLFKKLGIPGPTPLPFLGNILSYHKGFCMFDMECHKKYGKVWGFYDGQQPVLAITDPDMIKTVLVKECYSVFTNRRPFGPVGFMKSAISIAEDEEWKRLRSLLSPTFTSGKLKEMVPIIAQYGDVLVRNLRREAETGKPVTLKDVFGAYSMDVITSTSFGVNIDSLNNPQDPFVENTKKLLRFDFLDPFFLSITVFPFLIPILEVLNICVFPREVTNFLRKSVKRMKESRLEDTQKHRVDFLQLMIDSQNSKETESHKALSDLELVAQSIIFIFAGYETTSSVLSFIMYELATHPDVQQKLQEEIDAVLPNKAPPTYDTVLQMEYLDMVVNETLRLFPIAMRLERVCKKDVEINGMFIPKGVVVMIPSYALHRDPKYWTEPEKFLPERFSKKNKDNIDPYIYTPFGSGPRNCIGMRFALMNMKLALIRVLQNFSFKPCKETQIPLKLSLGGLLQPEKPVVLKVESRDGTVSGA
SMILES,MIC (Staphylococcus aureus [2]),MIC (Staphylococcus aureus [3]),MIC (Staphylococcus aureus [4]),MIC (Staphylococcus aureus [5]),MIC (Escherichia coli [6]),MBC (Staphylococcus aureus [7]),MBC (Staphylococcus aureus [8]),MBC (Staphylococcus aureus [9]),MBC (Staphylococcus aureus [10]),MBC (Escherichia coli [11]),Ratio [12],other results
CC[C@]1(C)C[C@@H](OC(=O)CSc2nnc(N)[nH]2)[C@]2(C)[C@H](C)CC[C@]3(CCC(=O)[C@H]32)[C@@H](C)[C@@H]1O [AZAMULIN],–,–,–,–,–,–,–,–,–,–,–,IC50 [1]: 120 nM
C=C[C@]1(C)C[C@@H](OC(=O)CSc2ccccc2NC(=O)Cn2cc(CN(CC)CC)nn2)[C@]2(C)[C@H](C)CC[C@]3(CCC(=O)[C@H]32)[C@@H](C)[C@@H]1O,0.25 µg/mL,0.25 µg/mL,0.5 µg/mL,0.5 µg/mL,> 32 µg/mL,0.5 µg/mL,0.25 µg/mL,1 µg/mL,0.5 µg/mL,> 32 µg/mL,1,Activity (Staphylococcus aureus [13]): Active; Activity (Staphylococcus aureus [14]): 99.9%; PAE (Staphylococcus aureus [15]): 1.81 h; PAE (Staphylococcus aureus [16]): 1.84 h
C=C[C@]1(C)C[C@@H](OC(=O)CSc2ccccc2NC(=O)Cn2cc(CN3CCN(c4ccc([N+](=O)[O-])cc4)CC3)nn2)[C@]2(C)[C@H](C)CC[C@]3(CCC(=O)[C@H]32)[C@@H](C)[C@@H]1O,0.125 µg/mL,0.125 µg/mL,0.25 µg/mL,0.25 µg/mL,> 32 µg/mL,0.25 µg/mL,0.125 µg/mL,0.5 µg/mL,0.25 µg/mL,> 32 µg/mL,1,Activity (Staphylococcus aureus [17]): Active
C=C[C@]1(C)C[C@@H](OC(=O)CSCCN(CC)CC)[C@]2(C)[C@H](C)CC[C@]3(CCC(=O)[C@H]32)[C@@H](C)[C@@H]1O [TIAMULIN],0.5 µg/mL,0.5 µg/mL,1 µg/mL,1 µg/mL,–,1 µg/mL,1 µg/mL,2 µg/mL,2 µg/mL,–,–,PAE (Staphylococcus aureus [15]): 1.65 h; PAE (Staphylococcus aureus [16]): 2.04 h; Activity (Staphylococcus aureus [18]): 0.77 log10CFU/g; survival at 30 mg/kg (Staphylococcus aureus [19]): 20%
C=C[C@]1(C)C[C@@H](OC(=O)CSc2ccccc2NC(=O)Cn2cc(CN3CCN(c4cccc([N+](=O)[O-])c4)CC3)nn2)[C@]2(C)[C@H](C)CC[C@]3(CCC(=O)[C@H]32)[C@@H](C)[C@@H]1O,0.125 µg/mL,0.25 µg/mL,0.25 µg/mL,0.25 µg/mL,> 32 µg/mL,0.25 µg/mL,0.25 µg/mL,0.5 µg/mL,0.5 µg/mL,> 32 µg/mL,1,Activity (Staphylococcus aureus [17]): Active
C=C[C@]1(C)C[C@@H](OC(=O)CSc2ccccc2NC(=O)Cn2cc(CN(C)C)nn2)[C@]2(C)[C@H](C)CC[C@]3(CCC(=O)[C@H]32)[C@@H](C)[C@@H]1O,0.25 µg/mL,0.25 µg/mL,0.25 µg/mL,0.5 µg/mL,> 32 µg/mL,0.5 µg/mL,0.25 µg/mL,0.5 µg/mL,0.5 µg/mL,> 32 µg/mL,1,Activity (Staphylococcus aureus [13]): Active; Activity (Staphylococcus aureus [14]): 99.9%; PAE (Staphylococcus aureus [15]): 2.03 h; PAE (Staphylococcus aureus [16]): 2.74 h; Activity (Staphylococcus aureus [18]): 1.71 log10CFU/g; survival at 30 mg/kg (Staphylococcus aureus [19]): 50%; Activity (RAW264.7): Non-Toxic; IC50 (Cytochrome P450 3A4): 6.15 µM
C=C[C@]1(C)C[C@@H](OC(=O)CSc2ccccc2NC(=O)Cn2cc(CN3CCN(c4ccccc4F)CC3)nn2)[C@]2(C)[C@H](C)CC[C@]3(CCC(=O)[C@H]32)[C@@H](C)[C@@H]1O,1 µg/mL,0.5 µg/mL,0.5 µg/mL,1 µg/mL,> 32 µg/mL,2 µg/mL,1 µg/mL,1 µg/mL,1 µg/mL,> 32 µg/mL,1,–
C=C[C@]1(C)C[C@@H](OC(=O)CSc2ccccc2NC(=O)Cn2cc(CN3CCC(CCO)CC3)nn2)[C@]2(C)[C@H](C)CC[C@]3(CCC(=O)[C@H]32)[C@@H](C)[C@@H]1O,0.5 µg/mL,0.5 µg/mL,1 µg/mL,0.5 µg/mL,> 32 µg/mL,1 µg/mL,0.5 µg/mL,1 µg/mL,0.5 µg/mL,> 32 µg/mL,1,–
C=C[C@]1(C)C[C@@H](OC(=O)CSc2ccccc2NC(=O)Cn2cc(CN3CCN(c4ccccc4Cl)CC3)nn2)[C@]2(C)[C@H](C)CC[C@]3(CCC(=O)[C@H]32)[C@@H](C)[C@@H]1O,1 µg/mL,1 µg/mL,2 µg/mL,2 µg/mL,> 32 µg/mL,2 µg/mL,2 µg/mL,2 µg/mL,4 µg/mL,> 32 µg/mL,1,–
C=C[C@]1(C)C[C@@H](OC(=O)CSc2ccccc2NC(=O)Cn2cc(CN3CCN(c4ccccc4O)CC3)nn2)[C@]2(C)[C@H](C)CC[C@]3(CCC(=O)[C@H]32)[C@@H](C)[C@@H]1O,0.5 µg/mL,1 µg/mL,1 µg/mL,1 µg/mL,> 32 µg/mL,1 µg/mL,1 µg/mL,2 µg/mL,2 µg/mL,> 32 µg/mL,1,–
C=C[C@]1(C)C[C@@H](OC(=O)CSc2ccccc2NC(=O)Cn2cc(CN3CCN(c4cccc(O)c4)CC3)nn2)[C@]2(C)[C@H](C)CC[C@]3(CCC(=O)[C@H]32)[C@@H](C)[C@@H]1O,0.25 µg/mL,0.25 µg/mL,0.25 µg/mL,0.5 µg/mL,> 32 µg/mL,0.5 µg/mL,0.5 µg/mL,0.5 µg/mL,1 µg/mL,> 32 µg/mL,1,–
